Measured values from ChEMBL document CHEMBL2203249, “Optimization of a small tropomyosin-related kinase B (TrkB) agonist 7,8-dihydroxyflavone active in mouse models of depression” (J Med Chem, 2012).
Activity calls are given as the source filed them. No cut-off for these calls is given here.

How the values were obtained:
[1] = target: Voltage-gated inwardly rectifying potassium channel KCNH2 (Homo sapiens, UniProt Q12809); assay: Inhibition of human ERG
CYP1A2 = target: T1, CYP1A2 (Homo sapiens, UniProt P05177); assay: Inhibition of CYP1A2 at 3 uM; type: ADME
T1 sequence (P05177 whole entry): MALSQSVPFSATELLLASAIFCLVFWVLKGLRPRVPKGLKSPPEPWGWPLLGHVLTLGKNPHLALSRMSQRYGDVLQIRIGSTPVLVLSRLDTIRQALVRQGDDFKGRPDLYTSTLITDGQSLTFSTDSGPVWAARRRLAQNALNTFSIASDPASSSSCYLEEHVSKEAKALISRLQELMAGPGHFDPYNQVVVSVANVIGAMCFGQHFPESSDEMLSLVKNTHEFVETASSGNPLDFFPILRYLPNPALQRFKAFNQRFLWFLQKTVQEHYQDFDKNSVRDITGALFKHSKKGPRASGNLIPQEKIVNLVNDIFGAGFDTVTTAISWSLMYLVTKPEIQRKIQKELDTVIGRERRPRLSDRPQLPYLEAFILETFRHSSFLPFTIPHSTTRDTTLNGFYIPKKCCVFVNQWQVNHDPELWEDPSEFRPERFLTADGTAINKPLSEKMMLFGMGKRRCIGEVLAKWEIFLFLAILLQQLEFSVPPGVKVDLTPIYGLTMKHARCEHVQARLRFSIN
In short: (§1)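 CYP inhibition was tested at 3 and 30 μM and reported as percent inhibition. The assay was run by a contract lab.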

CYP2C19 = CYP2C19 (Homo sapiens, UniProt P33261); assay: Inhibition of CYP2C19 at 3 uM; type: ADME; in short: as §1
CYP2C9 = CYP2C9 (Homo sapiens, UniProt P11712); assay: Inhibition of CYP2C9 at 3 uM; type: ADME; in short: as §1
CYP3A4 = CYP3A4 (Homo sapiens, UniProt P08684); assay: Inhibition of CYP3A4 at 3 uM using modazolam substrate; type: ADME; conditions: probe midazolam (printed: modazolam)
HepG2 = assay: Genotoxicity in human HepG2 cells assessed as induction of DNA lesion at 100 uM after 24 hrs by comet assay; type: toxicity, cell-based; conditions: hepg2, 24 h
In short: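 HepG2 cells were exposed to 100 μM for 24 h, with etoposide as positive control. Cells were embedded in agarose, lysed 2 h at 4°C at pH 10, unwound 40 min in alkali at pH >13 and electrophoresed at 25 V for 30 min at 4°C. After ethidium bromide staining, comet-tail nuclei were counted in >100 cells per field. Three independent experiments, one-way ANOVA.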

Mus musculus [2] = species on record: Mus musculus; assay: Agonist activity at TrkB receptor in C57BL/J6 mouse brain assessed as TrkB phosphorylation at tyrosine 706 in hippocampus at […] by immunoblotting analysis; type: functional, organism-based
Mus musculus [3] = assay: Agonist activity at TrkB receptor in C57BL/J6 mouse brain assessed as Akt phosphorylation at serine 473 in hippocampus at 2.5 mg/kg, po after 2 hrs by immunoblotting analysis; type: functional, organism-based; design: dose 2.5 mg/kg
Mus musculus [4] = assay: Agonist activity at TrkB receptor in C57BL/J6 mouse brain assessed as TrkB phosphorylation at tyrosine 816 in hippocampus at 2.5 mg/kg, po after 2 hrs by immunoblotting analysis; type: functional, organism-based; design: dose 2.5 mg/kg
[5] = AUC last in mouse at 10 mg/kg, po by HPLC analysis; type: ADME, organism-based; design: time 0 - last, dose 10 mg/kg, route oral; conditions: plasma
In short: (§2)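 Mice of 20–30 g, 6–8 weeks old, dosed i.v. or orally. Blood was drawn at 3, 10, 30, 60, 120, 240, 360 and 480 min into lithium-heparin tubes, spun at 2500 × g for 15 min at 4°C within 1 h and stored at −20°C. Plasma was analysed by HPLC, 3 mice per time point. AUC was calculated by the linear/log trapezoidal method.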

[6] = AUC (infinity) in mouse at 10 mg/kg, po by HPLC analysis; type: ADME, organism-based; design: time infinity, dose 10 mg/kg, route oral; conditions: plasma; in short: as §2
[7] = Elimination half life in mouse at 10 mg/kg, po by HPLC analysis; type: ADME, organism-based; design: dose 10 mg/kg, route oral; conditions: in vivo, read-out: beta t1/2; in short: as §2
[8] = Cmax in mouse at 10 mg/kg, po by HPLC analysis; type: ADME, organism-based; design: dose 10 mg/kg, route oral; conditions: in vivo; in short: as §2
[9] = Tmax in mouse at 10 mg/kg, po by HPLC analysis; type: ADME, organism-based; design: dose 10 mg/kg, route oral; conditions: in vivo
In short: (§3)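 Mice (20–30 g, 6–8 weeks old) were dosed i.v. or orally. Blood was drawn into lithium-heparin tubes at 3, 10, 30, 60, 120, 240, 360 and 480 min, with 3 mice per time point. Plasma was separated at 2500 × g for 15 min at 4°C within 1 h and stored at −20°C. Samples were analysed by HPLC, and AUC was calculated by the linear/log trapezoidal method.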

Mus musculus [10] = assay: Bioavailability in mouse at 10 mg/kg by HPLC analysis; type: ADME, organism-based; conditions: in vivo; in short: as §2
[11] = AUC (infinity) in mouse at 3 mg/kg, iv by HPLC analysis; type: ADME, organism-based; design: time infinity, dose 3 mg/kg, route intravenous; conditions: plasma; in short: as §2
[12] = AUC last in mouse at 3 mg/kg, iv by HPLC analysis; type: ADME, organism-based; design: time 0 - last, dose 3 mg/kg, route intravenous; conditions: plasma; in short: as §2
[13] = Volume of distribution at steady state in mouse at 3 mg/kg, iv by HPLC analysis; type: ADME, organism-based; design: dose 3 mg/kg, route intravenous; conditions: in vivo, read-out: Vdss; in short: as §3
[14] = Volume of distribution in mouse at 3 mg/kg, iv by HPLC analysis; type: ADME, organism-based; design: dose 3 mg/kg, route intravenous; conditions: in vivo, read-out: Vz; in short: as §3
[15] = Total body clearance in mouse at 3 mg/kg, iv by HPLC analysis; type: ADME, organism-based; design: dose 3 mg/kg, route intravenous; conditions: in vivo; in short: as §3
[16] = Elimination half life in mouse at 3 mg/kg, iv by HPLC analysis; type: ADME, organism-based; design: dose 3 mg/kg, route intravenous; conditions: in vivo, read-out: beta t1/2; in short: as §2
Mus musculus [17] = assay: Antidepressant activity in C57BL/J6 mouse assessed as reduction of immobility at 2.5 mg/kg, po administered qd for 21 days by tail suspension test; type: functional, organism-based; design: dose 2.5 mg/kg
In short: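 Male C57BL/6J mice were gavaged once daily for 21 days with 2.5 mg/kg or saline vehicle, then tested for immobility during tail suspension. n=8, Student's t-test.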

Mus musculus [18] = assay: Agonist activity at TrkB receptor in C57BL/J6 mouse brain assessed as TrkB phosphorylation at tyrosine 816 in hippocampus at 2.5 mg/kg, po administered qd for 21 days by immunoblotting analysis

Chain of CYP3A4 (P08684 whole entry): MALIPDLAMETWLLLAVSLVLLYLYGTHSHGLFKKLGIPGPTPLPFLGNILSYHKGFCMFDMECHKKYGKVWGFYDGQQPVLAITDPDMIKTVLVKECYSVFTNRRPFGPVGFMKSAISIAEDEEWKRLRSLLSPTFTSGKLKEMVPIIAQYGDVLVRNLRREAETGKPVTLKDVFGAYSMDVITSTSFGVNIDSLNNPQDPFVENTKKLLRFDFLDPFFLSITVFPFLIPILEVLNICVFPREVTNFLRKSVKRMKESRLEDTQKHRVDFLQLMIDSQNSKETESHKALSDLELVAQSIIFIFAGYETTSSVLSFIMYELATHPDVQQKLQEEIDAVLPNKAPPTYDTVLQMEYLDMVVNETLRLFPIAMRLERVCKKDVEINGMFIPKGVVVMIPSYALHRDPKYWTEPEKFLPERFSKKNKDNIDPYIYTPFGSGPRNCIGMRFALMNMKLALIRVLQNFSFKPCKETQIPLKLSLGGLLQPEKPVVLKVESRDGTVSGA
Chain of CYP2C9 (P11712 whole entry): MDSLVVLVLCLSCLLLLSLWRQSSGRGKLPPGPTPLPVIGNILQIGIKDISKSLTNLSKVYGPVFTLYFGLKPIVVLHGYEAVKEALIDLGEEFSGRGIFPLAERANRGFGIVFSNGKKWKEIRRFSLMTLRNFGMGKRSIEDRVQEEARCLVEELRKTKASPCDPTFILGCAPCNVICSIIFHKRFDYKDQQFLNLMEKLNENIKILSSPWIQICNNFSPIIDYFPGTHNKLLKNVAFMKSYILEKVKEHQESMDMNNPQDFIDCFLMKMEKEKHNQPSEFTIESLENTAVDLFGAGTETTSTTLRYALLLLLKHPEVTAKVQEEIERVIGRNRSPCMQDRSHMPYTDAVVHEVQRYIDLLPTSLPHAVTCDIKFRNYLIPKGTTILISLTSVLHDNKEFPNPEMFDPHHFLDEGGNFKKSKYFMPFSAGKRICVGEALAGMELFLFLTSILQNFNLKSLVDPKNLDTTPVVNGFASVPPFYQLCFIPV
Chain of CYP2C19 (P33261 whole entry): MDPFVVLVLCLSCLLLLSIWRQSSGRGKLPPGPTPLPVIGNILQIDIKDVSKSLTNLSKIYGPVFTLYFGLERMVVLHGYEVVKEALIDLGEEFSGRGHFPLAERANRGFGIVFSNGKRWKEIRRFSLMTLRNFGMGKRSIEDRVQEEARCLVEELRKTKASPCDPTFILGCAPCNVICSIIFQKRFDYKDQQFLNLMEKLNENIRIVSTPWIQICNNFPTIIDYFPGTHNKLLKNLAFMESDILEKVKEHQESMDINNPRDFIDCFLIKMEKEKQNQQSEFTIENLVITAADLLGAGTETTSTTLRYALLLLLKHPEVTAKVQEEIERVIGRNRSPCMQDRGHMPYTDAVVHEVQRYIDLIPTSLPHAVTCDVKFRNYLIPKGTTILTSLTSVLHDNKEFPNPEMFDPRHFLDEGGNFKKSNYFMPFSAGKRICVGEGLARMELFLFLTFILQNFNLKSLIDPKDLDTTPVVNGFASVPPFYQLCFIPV
Chain of Voltage-gated inwardly rectifying potassium channel KCNH2 (Q12809 whole entry): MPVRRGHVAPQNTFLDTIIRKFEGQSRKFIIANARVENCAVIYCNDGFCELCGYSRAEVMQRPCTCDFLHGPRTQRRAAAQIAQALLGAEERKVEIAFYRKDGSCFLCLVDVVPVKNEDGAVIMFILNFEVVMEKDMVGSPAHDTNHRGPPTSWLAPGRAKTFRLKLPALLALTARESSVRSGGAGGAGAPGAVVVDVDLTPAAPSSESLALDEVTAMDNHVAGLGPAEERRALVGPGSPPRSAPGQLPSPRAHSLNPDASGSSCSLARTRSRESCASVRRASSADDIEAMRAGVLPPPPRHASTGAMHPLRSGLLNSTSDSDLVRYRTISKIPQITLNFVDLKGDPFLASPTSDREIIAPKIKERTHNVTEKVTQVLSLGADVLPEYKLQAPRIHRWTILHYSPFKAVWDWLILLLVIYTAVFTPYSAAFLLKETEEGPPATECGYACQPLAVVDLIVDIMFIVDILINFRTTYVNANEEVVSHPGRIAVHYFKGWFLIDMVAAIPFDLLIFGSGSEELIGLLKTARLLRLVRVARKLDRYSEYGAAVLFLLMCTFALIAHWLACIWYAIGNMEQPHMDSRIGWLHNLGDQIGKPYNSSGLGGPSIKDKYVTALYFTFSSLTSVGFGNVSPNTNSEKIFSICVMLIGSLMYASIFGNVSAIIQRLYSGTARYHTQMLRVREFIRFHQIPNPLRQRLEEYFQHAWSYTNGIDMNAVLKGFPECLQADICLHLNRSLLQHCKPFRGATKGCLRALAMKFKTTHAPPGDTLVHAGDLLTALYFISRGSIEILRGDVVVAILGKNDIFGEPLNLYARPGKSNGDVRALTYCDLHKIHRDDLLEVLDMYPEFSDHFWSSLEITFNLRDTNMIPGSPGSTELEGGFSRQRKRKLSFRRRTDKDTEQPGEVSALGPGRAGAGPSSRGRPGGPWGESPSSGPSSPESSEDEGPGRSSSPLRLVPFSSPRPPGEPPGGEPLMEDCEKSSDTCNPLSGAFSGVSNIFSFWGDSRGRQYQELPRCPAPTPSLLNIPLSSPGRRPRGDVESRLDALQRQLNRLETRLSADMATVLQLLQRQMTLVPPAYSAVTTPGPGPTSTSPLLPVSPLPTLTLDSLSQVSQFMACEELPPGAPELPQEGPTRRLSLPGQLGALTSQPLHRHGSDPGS

## Cc1nc2ccc3c(=O)cc(-c4ccc(N5CCCC5)cc4)oc3c2[nH]1
[1]
  inhibition (INH): Not Active
CYP1A2
  inhibition at 3 µM: 27.3%
CYP2C19
  inhibition at 3 µM: 11.1%
CYP2C9
  inhibition at 3 µM: 12.4%
CYP3A4
  inhibition at 3 µM: 10.8%
HepG2
  Activity: Non-toxic
Mus musculus [2]
  Activity: Active
Mus musculus [3]
  Activity: Active
Mus musculus [4]
  Activity: Active
[5]
  AUC(0-t): 19.1 ng·h/mL
[6]
  AUC(0-inf): 21.6 ng·h/mL
[7]
  half-life: 0.967 h
[8]
  Cmax: 7 ng/mL
[9]
  Tmax: 2 h
Mus musculus [10]
  F: 2%
[11]
  AUC(0-inf): 320 ng·h/mL
[12]
  AUC(0-t): 312 ng·h/mL
[13]
  Vd: 10 L/kg
[14]
  Vd: 23.1 L/kg
[15]
  clearance: 156 mL/min/kg
[16]
  half-life: 1.72 h
Mus musculus [17]
  Activity: Active
Mus musculus [18]
  Activity: Active

## O=c1cc(-c2ccc(N3CCCC3)cc2)oc2c1ccc1cc[nH]c12
CYP2C19
  inhibition at 3 µM: 16.2%
CYP2C9
  inhibition at 3 µM: 11.9%
CYP3A4
  inhibition at 3 µM: 3.9%
HepG2
  Activity: Non-toxic
Mus musculus [2]
  Activity: Active
Mus musculus [3]
  Activity: Active
Mus musculus [4]
  Activity: Active
Mus musculus [17]
  Activity: inactive
Mus musculus [18]
  Activity: Active
